Measurements: ChEMBL document CHEMBL5674880 (PLoS One, 2018)
pIC50: −log10 of the molar value.

Assays:
Format in all cases: functional, cell-based
PANC-1 = assay: Antiproliferative activity against human PANC-1 cells after 10 days; details: PANC-1, 240 h
In short: (§1)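 Broad cancer cell line panel (Eurofins Oncopanel, about 240 lines; mycoplasma negative, STR verified) grown in 2D culture and exposed to compound in a 10-day proliferation assay. The top concentration was 10 μM for the SMYD2 inhibitor series and 25 μM for the SMYD3 inhibitor. The proliferative IC50 is taken from concentration-response data, each value the mean of three biological replicates.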

ASPC1 = assay: Antiproliferative activity against human ASPC1 cells after 10 days; details: ASPC1, 240 h
In short: (§2)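 Tested as part of a 240-line cancer cell panel (Eurofins Oncopanel); all lines were mycoplasma-negative and STR-verified. Cells were exposed to a compound concentration series in 2D culture for 10 days. The highest concentration was 10 μM or 25 μM, depending on the inhibitor. Antiproliferative IC50 was derived from the mean of three biological replicates.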

SHP77 = assay: Antiproliferative activity against human SHP77 cells after 10 days; details: SHP77, 240 h
HMCB cell line = assay: Antiproliferative activity against human HMCB cells after 10 days; details: 240 h
In short: (§3)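 10-day 2D proliferation screen of a broad cancer cell panel (about 240 lines, Eurofins Oncopanel). All lines were mycoplasma negative and STR verified. Compounds were dosed up to a top concentration of 10 μM or 25 μM, depending on the inhibitor. Anti-proliferative IC50 values are the average of three biological replicates.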

[1] = Antiproliferative activity against human KPL-1 cells after 10 days; details: KPL-1, 240 h; in short: as §1
SK-BR-3 = assay: Antiproliferative activity against human SK-BR-3 cells after 10 days; details: SK-BR-3, 240 h
OE33 = assay: Antiproliferative activity against human OE33 cells after 10 days; details: OE33, 240 h; in short: as §1
SK-MEL-1 = assay: Antiproliferative activity against human SK-MEL-1 cells after 10 days; details: SK-MEL-1, 240 h
G-402 = assay: Antiproliferative activity against human G-402 cells after 10 days; details: G-402, 240 h; in short: as §3
SH-4 = assay: Antiproliferative activity against human SH-4 cells after 10 days; details: SH-4, 240 h
MEG-01 = assay: Antiproliferative activity against human MEG-01 cells after 10 days; details: MEG-01, 240 h; in short: as §1
Calu-6 = assay: Antiproliferative activity against human Calu-6 cells after 10 days; details: Calu-6, 240 h; in short: as §3
HEL 92.1.7 = assay: Antiproliferative activity against human HEL 92.1.7 cells after 10 days; details: HEL 92.1.7, 240 h; in short: as §3
CWR22R = assay: Antiproliferative activity against human 22Rv1 cells after 10 days; details: 22Rv1, 240 h; in short: as §2
COR-L23 = assay: Antiproliferative activity against human COR-L23 cells after 10 days; details: COR-L23, 240 h; in short: as §3
[2] = Antiproliferative activity against human SKO-007 cells after 10 days; details: SKO-007, 240 h
NCI-H520 = assay: Antiproliferative activity against human NCI-H520 cells after 10 days; details: NCI-H520, 240 h; in short: as §1
NCI-H292 = assay: Antiproliferative activity against human NCI-H292 cells after 10 days; details: NCI-H292, 240 h; in short: as §1
J82 = assay: Antiproliferative activity against human J82 cells after 10 days; details: J82, 240 h; in short: as §1
[3] = Antiproliferative activity against human HLF cells after 10 days; details: 240 h; in short: as §3
CAL-62 = assay: Antiproliferative activity against human CAL-62 cells after 10 days; details: CAL-62, 240 h; in short: as §2
SW900 = assay: Antiproliferative activity against human SW900 cells after 10 days; details: SW900, 240 h
MOLT-3 = assay: Antiproliferative activity against human MOLT-3 cells after 10 days; details: MOLT-3, 240 h; in short: as §1
[4] = Antiproliferative activity against human TE 381.T cells after 10 days; details: 240 h
BT-20 = assay: Antiproliferative activity against human BT-20 cells after 10 days; details: BT-20, 240 h; in short: as §2
AU565 = assay: Antiproliferative activity against human AU565 cells after 10 days; details: AU565, 240 h; in short: as §2
RPMI-6666 = assay: Antiproliferative activity against human RPMI-6666 cells after 10 days; details: RPMI-6666, 240 h
HuP-T4 = assay: Antiproliferative activity against human HuP-T4 cells after 10 days; details: HuP-T4, 240 h; in short: as §1
Capan-2 = assay: Antiproliferative activity against human Capan2 cells after 10 days; details: Capan-2, 240 h; in short: as §3
COR-L105 = assay: Antiproliferative activity against human COR-L105 cells after 10 days; details: COR-L105, 240 h; in short: as §3
NCI-H295R = assay: Antiproliferative activity against human NCI-H295R cells after 10 days; details: 240 h; in short: as §1
C-4-II = assay: Antiproliferative activity against human C-4-II cells after 10 days; details: 240 h
SK-N-AS = assay: Antiproliferative activity against human SK-N-AS cells after 10 days; details: 240 h
Detroit 562 = assay: Antiproliferative activity against human Detroit 562 cells after 10 days; details: Detroit 562, 240 h
COLO-829 = assay: Antiproliferative activity against human COLO-829 cells after 10 days; details: COLO-829, 240 h
SK-MEL-28 = assay: Antiproliferative activity against human SK-MEL-28 cells after 10 days; details: SK-MEL-28, 240 h
SR = assay: Antiproliferative activity against human SR cells after 10 days; details: 240 h
MX1 = assay: Antiproliferative activity against human MX1 cells after 10 days; details: MX1, 240 h
CCRF-CEM = assay: Antiproliferative activity against human CCRF-CEM cells after 10 days; details: 240 h
HLE = assay: Antiproliferative activity against human HLE cells after 10 days; details: 240 h
DBTRG-05MG = assay: Antiproliferative activity against human DBTRG-05MG cells after 10 days; details: 240 h
NCI-H460 = assay: Antiproliferative activity against human NCI-H460 cells after 10 days; details: NCI-H460, 240 h
MDA-MB-468 = assay: Antiproliferative activity against human MDA-MB-468 cells after 10 days; details: MDA-MB-468, 240 h
C32 = assay: Antiproliferative activity against human C32 cells after 10 days; details: C32, 240 h
H4 = assay: Antiproliferative activity against human H4 cells after 10 days; details: H4, 240 h

Cc1cn(CCN2CCN(c3ccccc3-c3cc(C#N)cc(C(=O)NCCCN4CCCC4)c3)CC2)c2ccccc12
pIC50 (PANC-1): 5.54 | pIC50 (ASPC1): 5.52 | pIC50 (SHP77): 5.78 | pIC50 (HMCB cell line): 5.54 | pIC50 [1]: 5.46 | pIC50 (SK-BR-3): 5.93 | pIC50 (OE33): 5.70 | pIC50 (SK-MEL-1): 5.72 | pIC50 (G-402): 5.66 | pIC50 (SH-4): 5.94 | pIC50 (MEG-01): 5.89 | pIC50 (Calu-6): 5.43 | pIC50 (HEL 92.1.7): 5.45 | pIC50 (CWR22R): 5.97 | pIC50 (COR-L23): 5.66 | pIC50 [2]: 6.07 | pIC50 (NCI-H520): 5.57 | pIC50 (NCI-H292): 5.57 | pIC50 (J82): 5.50 | pIC50 [3]: 5.61 | pIC50 (CAL-62): 5.68 | pIC50 (SW900): 5.49 | pIC50 (MOLT-3): 5.87 | pIC50 [4]: 5.70 | pIC50 (BT-20): 5.47 | pIC50 (AU565): 5.90 | pIC50 (RPMI-6666): 5.54 | pIC50 (HuP-T4): 5.46 | pIC50 (Capan-2): 5.80 | pIC50 (COR-L105): 5.95 | pIC50 (NCI-H295R): 5.32

O=C(NC1CN(Cc2cnn(Cc3ccccc3)c2)C1)c1cn(C2CC2)nn1
pIC50 (PANC-1): < 5.00 | pIC50 (C-4-II): < 5.00 | pIC50 (ASPC1): < 5.00 | pIC50 (SHP77): < 5.00 | pIC50 (SK-N-AS): < 5.00 | pIC50 (Detroit 562): < 5.00 | pIC50 (COLO-829): 5.24 | pIC50 (HMCB cell line): < 5.00 | pIC50 [1]: < 5.00 | pIC50 (SK-BR-3): < 5.00 | pIC50 (OE33): < 5.00 | pIC50 (SK-MEL-1): < 5.00 | pIC50 (G-402): < 5.00 | pIC50 (SH-4): < 5.00 | pIC50 (MEG-01): < 5.00 | pIC50 (SK-MEL-28): < 5.00 | pIC50 (Calu-6): < 5.00 | pIC50 (HEL 92.1.7): < 5.00 | pIC50 (CWR22R): < 5.00 | pIC50 (COR-L23): < 5.00 | pIC50 [2]: 6.77 | pIC50 (SR): < 5.00 | pIC50 (NCI-H520): < 5.00 | pIC50 (MX1): < 5.00 | pIC50 (NCI-H292): < 5.00 | pIC50 (CCRF-CEM): < 5.00 | pIC50 (J82): < 5.00 | pIC50 [3]: < 5.00 | pIC50 (CAL-62): < 5.00 | pIC50 (SW900): < 5.00 | pIC50 (HLE): < 5.00 | pIC50 (MOLT-3): < 5.00 | pIC50 (DBTRG-05MG): < 5.00 | pIC50 (NCI-H460): < 5.00 | pIC50 [4]: < 5.00 | pIC50 (BT-20): < 5.00 | pIC50 (AU565): < 5.00 | pIC50 (RPMI-6666): < 5.00 | pIC50 (MDA-MB-468): < 5.00 | pIC50 (HuP-T4): < 5.00 | pIC50 (Capan-2): < 5.00 | pIC50 (C32): < 5.00 | pIC50 (H4): < 5.00 | pIC50 (COR-L105): < 5.00 | pIC50 (NCI-H295R): < 5.00
